# JNK3 blocker = inhibitors of human JNK3 kinase; P53779; purified JNK3 kinase activity, HTS; inhibition, % at 8 µM; 60,000 tested, 0.61% active; AID 746; in the data active = inhibition above about 17%;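 note: 0% = DMSO and 100% = reference inhibitor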
# HEK293 NFkB inh = inhibitors of the PMA/ionomycin-induced NF-kB reporter in HEK293 cells. 62,000 tested, 0.21% active. inhibition, % at 3 µM. AID 465. HEK-293 NF-kB luciferase reporter, luminescence;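 active = inhibition above the mean of all tested compounds plus 3 SD, cut at about 40% in these data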;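 note: 0% = stimulated DMSO wells and 100% = 10 µM reference inhibitor 5653914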
#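 Signal: luciferase luminescence; Material: HEK-293 cells with stable firefly luciferase reporter driven by four HIV NF-kB elements; Probe or stimulus: PMA with ionomycin; Replication: tested once; Times: 1 h compound pretreatment, then 16 h stimulation at 37 °C, 5% CO2; Benchmarks: DMSO and 10 µM reference inhibitor; Evaluation: per-plate % inhibition versus controls.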
# HePTP inh = human HePTP phosphatase inhibition. AID 521. recombinant HePTP phosphatase activity, OD absorbance. 110,000 tested, 0.64% active. inhibition, % at 20 µM; in the data active = inhibition above about 50%;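 note: plate controls were vehicle for no effect and reference inhibitor for full effect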
# Target sequence (P35236 whole entry, looked up): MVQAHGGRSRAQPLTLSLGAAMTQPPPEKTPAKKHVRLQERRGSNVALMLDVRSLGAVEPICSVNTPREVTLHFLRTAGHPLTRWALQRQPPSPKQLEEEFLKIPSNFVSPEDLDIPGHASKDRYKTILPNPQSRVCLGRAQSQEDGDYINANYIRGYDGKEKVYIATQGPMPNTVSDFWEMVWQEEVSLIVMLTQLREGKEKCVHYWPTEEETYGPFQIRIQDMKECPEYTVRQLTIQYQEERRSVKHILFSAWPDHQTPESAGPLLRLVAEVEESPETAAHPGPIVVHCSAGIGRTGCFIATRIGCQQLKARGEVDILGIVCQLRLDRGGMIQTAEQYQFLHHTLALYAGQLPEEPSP
# MMP-13 inhibitor = blocks human MMP13 activity; P45452; MMP-13 fTHP FRET cleavage, Mca fluorescence; inhibition, % at 4 µM; AID 570; 65,000 tested, 0.07% active;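 active = inhibition above the mean of compound-free control plate wells plus 3 SD, cut at about 14% in these data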;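 note: 0% = DMSO wells and 100% = wells with reference MMP-13 inhibitor after basal subtraction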
# * = called active by the depositor; ? = inconclusive; . = no result shown; ! = repeats disagree. This is a sample that favours compounds with a hit; in the whole collection about 0.93% have one here.
SMILES,JNK3 blocker,HEK293 NFkB inh,HePTP inh,MMP-13 inhibitor
COc1ccc(-n2cnc3c(sc4nccc(N(C)C)c43)c2=O)cc1,1,14,105*!,5
CCOc1ccc(-c2cc(C)n3nc(C(N)=O)cc3n2)cc1,.,.,18,.
O=C1C(C=Nc2ccccc2O)=C(O)c2ccccc21,35*,11,-3,3
CC(C)C1=NN2C(=N)/C(=C/c3ccc(-c4ccc([N+](=O)[O-])cc4)o3)C(=O)N=C2S1,.,.,79*,.
CC(=O)Nc1nonc1NC(C)=O,-14,-2,1,2
Cc1onc(-c2ccccc2)c1C(=O)NCC(C)C,.,.,103*,.
COc1cc(CC(=O)Nc2sccc2C(N)=O)cc(OC)c1OC,56*,12,-4,-1
O=C(N/N=C/c1ccccc1O)c1cnccn1,.,.,104*,.
CCC1CCc2c(sc(NC(=O)c3ccc(Br)o3)c2C(=O)OC)C1 (centres undefined),.,.,104*,.
Cc1onc(-c2ccccc2)c1C(=O)Nc1ccc([N+](=O)[O-])cc1Br,.,.,104*,.
O=[N+]([O-])c1cccc(-n2cccc2/C=N/Nc2nc(N3CCOCC3)nc(N3CCOCC3)n2)c1,.,.,4,.
O=C(CCCn1c(=O)[nH]c2cc(Cl)ccc2c1=O)NCC1CCCO1 (centres undefined),23*,7,3,-12
CC(=O)Nc1cc(OC(C)=O)c2nonc2c1OC(C)=O,47*,-2,-5,-3
Cc1ccccc1N1CC(C(=O)N/N=C\c2ccc(Br)cc2)CC1=O (centres undefined),.,.,5,.
c1ccc(-c2n[nH]c3ccccc23)cc1,84*,10,6,-4
O=C(Nc1cccc([N+](=O)[O-])c1)c1cc(-c2ccco2)nc2ccccc12,.,.,103*,.
Nc1n[nH]c(N)c1N=Nc1ccccc1F,.,.,103*,.
O=C(NCc1nc2ccccc2[nH]1)c1cccs1,28*,0,-1,3
CCOc1cc(/C=C2\SC(=Nc3ccc(C)c(Cl)c3)NC2=O)ccc1O,.,.,7,.
Oc1ccc(Cl)cc1/C=N/c1c(-c2ccco2)nc2cc(Cl)ccn12,.,.,-15,.
CCOC(=O)c1sc(NC(=O)COc2ccc(CC)cc2)c(C(=O)OCC)c1C,.,.,9,.
Cc1ccc(C(=O)Nc2c(Cl)cccc2Cl)cc1[N+](=O)[O-],.,.,10,.
CC(C)c1ccc(-c2nc3sc4c(c3c(=O)[nH]2)CCCC4)cc1,.,.,-4,.
Cc1ccsc1C(=O)OCC(=O)Nc1sccc1C(N)=O,13,0,4,-3
Oc1c(C(Nc2nc3ccccc3s2)c2ccco2)ccc2cccnc12 (centres undefined),-1,71*,-11,2
SMILES,JNK3 blocker,HEK293 NFkB inh,HePTP inh,MMP-13 inhibitor
CCOc1cc(OCC)cc(C(=O)Nc2cccc(S(N)(=O)=O)c2)c1,.,.,1,.
Cc1cc(C)c(C(=O)/C=C/c2cccc([N+](=O)[O-])c2)cc1C,.,.,-9,.
Cc1ccc(C(=O)NCCn2cc(SCC(=O)Nc3cc(C)on3)c3ccccc32)cc1,-7,47*,4,0
O=C1c2ccccc2-c2onc3ccc(NCCCn4ccnc4)c1c23,38*,0,?,-1
O=C(O)CCN1C(=O)/C(=C/c2cn(-c3ccccc3)nc2-c2ccc(Br)cc2)SC1=S,.,.,101*,.
CC(C)C(=O)NC(c1ccco1)c1ccc2cccnc2c1O (centres undefined),-9,20,-11,-3
Cc1ccc(N=C2NC(=O)/C(=C/c3ccc(O)c([N+](=O)[O-])c3)S2)cc1Cl,.,.,102*,.
Cc1nc(C)c(/C(O)=C/c2nc3ccc([N+](=O)[O-])cc3oc2=O)s1,.,.,1,.
CC(C)(C)NCCOc1ccc(Cl)cc1,.,.,5,.
O=S(=O)(c1ccc2c(c1)OCCO2)N1CCC(n2cnc3cc(F)ccc32)CC1,25*,15,14,-26
CCC(=O)N1N=C2c3cc(OC)ccc3CCC2C1c1ccc(F)cc1 (centres undefined),.,.,-8,.
OC(c1ccc(Br)cc1)C12CN3CN(CN(C3)C1)C2 (centres undefined),.,.,104*,.
CCOC(=O)c1ccc(N2NC(=O)/C(=C/c3cccc(OC)c3O)C2=O)cc1,.,.,55*,.
CSc1ccc(/C=N/NC(=O)/C(=C\c2ccc3c(c2)OCO3)NC(=O)c2ccccc2)cc1,.,.,33,.
CCOc1ccc(-c2cc(C)n3nc(C(=O)Nc4ccc(C(C)=O)cc4)cc3n2)cc1,.,.,94*,.
CC(=O)/C=C/c1ccc(-c2cc(Cl)ccc2Cl)o1,.,.,-10,.
CS(=O)(=O)N1CCN(c2ccccc2NC(=O)Cc2ccccc2)CC1,17*,14,8,1
CCOC(=O)c1c(NC(=O)COc2ccccc2C)sc(C(=O)N2CCCCC2)c1C,.,.,0,.
O=C1NC(=O)N(c2ccc(Br)cc2)C(=O)/C1=C/c1ccco1,.,.,104*,.
O=C(O)CCCN1C(=O)/C(=C/c2cn(-c3ccccc3)nc2-c2cccc([N+](=O)[O-])c2)SC1=S,.,.,104*,.
O=C(Nc1ccc(N2CCOCC2)cc1)c1cnsn1,-1,42*,-7,2
O=C(O)c1cc(-c2ccco2)nc2ccccc12,1,8,9,-22
CCN(CC)c1ccc(/C=C(/C#N)C(=O)Nc2cccc(Br)c2)o1,.,.,-2,.
O=C1NN(c2ccc(I)cc2)C(=O)/C1=C\c1ccc(F)cc1,.,.,104*,.
CC(=O)Nc1nc(C)c(-c2csc(Nc3ccc(O)cc3)n2)s1,18*,18,2,3
SMILES,JNK3 blocker,HEK293 NFkB inh,HePTP inh,MMP-13 inhibitor
CCOc1ccc(-c2nn(-c3ccccc3)cc2/C=C2\SC(=S)N(CCOC)C2=O)cc1,.,.,7,.
O=c1c2c(nc3cc(-c4cccs4)[nH]n13)CCS2,.,.,7,.
CCOc1ccc(C(=O)Nc2ccc3oc(-c4cccc(Cl)c4Cl)nc3c2)cc1[N+](=O)[O-],.,.,8,.
C=CCN1C(=O)/C(=C2/Sc3ccccc3N2C)SC1=Nc1c(C)n[nH]c1C,-7,7,6,5
COc1cc(/C=N\NC(=O)CNc2ccc(C)cc2)cc(Br)c1O,.,.,-3,.
CCN1C=CC(=C2C(=O)c3ccccc3C2=O)C=C1,62*,50*,-5,-3
CC(=O)c1cccc(-c2ccc(/C=C3\C(=O)N(c4cccc(C(=O)O)c4)N=C3C)o2)c1,.,.,16,.
O=C(COc1ccccc1Cl)NNC(=O)c1ccncc1,.,.,101*,.
FC(F)(F)c1cccc(-c2nnc3ccc(C(F)(F)F)cn23)c1,-4,23,-5,-7
COc1cc(NC(=O)C2CC(c3cccc(OC)c3OC)=NO2)cc(OC)c1OC (centres undefined),69*,13,-7,-1
O=c1c2ccccc2nc(-c2ccccc2)n1CCCn1ccnc1,0,-4,-9,3
O=C(O)CCN1C(=O)/C(=C2\C(=O)N(Cc3ccccc3Cl)c3ccccc32)SC1=S,.,.,102*,.
COC1=CC(CC(=O)c2ccc(OC)cc2)C(C(=O)c2ccccc2Cl)C=C1OC (centres undefined),.,.,95*,.
Cc1cc(Cl)ccc1OCC(=O)N(CC(C)C)CC(C)C,.,.,7,.
O=C(Cc1ccccc1)NC(NC(=O)Cc1ccccc1)c1cccc([N+](=O)[O-])c1,.,.,3,.
O=C(c1ccc2c(c1)OCO2)N1CCN(c2ccc(Cl)cc2)CC1,6,6,102*!,-8
COc1cc(NC(=O)c2ccc3c(c2)C(=O)N(c2ccccc2OC)C3=O)c(C(=O)O)cc1OC,.,.,0,.
